Positions of bridges follow the written chain, without caps; N, C: chain ends. Residues, ends and D or L forms follow the SMILES beside them.
Biological target: Sodium channel protein type 5 subunit alpha (Homo sapiens, UniProt Q14524)
Assay: Inhibition of human Nav1.5 expressed in HEK293 cells assessed as inward peak current by ion-works quattro patch clamp electrophysiology method
Type: cell-based
Method in brief: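 Stable HEK293 line expressing human NaV1.5, recorded by population patch clamp on the IonWorks Quattro.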

Sequence of Sodium channel protein type 5 subunit alpha (Q14524 whole entry): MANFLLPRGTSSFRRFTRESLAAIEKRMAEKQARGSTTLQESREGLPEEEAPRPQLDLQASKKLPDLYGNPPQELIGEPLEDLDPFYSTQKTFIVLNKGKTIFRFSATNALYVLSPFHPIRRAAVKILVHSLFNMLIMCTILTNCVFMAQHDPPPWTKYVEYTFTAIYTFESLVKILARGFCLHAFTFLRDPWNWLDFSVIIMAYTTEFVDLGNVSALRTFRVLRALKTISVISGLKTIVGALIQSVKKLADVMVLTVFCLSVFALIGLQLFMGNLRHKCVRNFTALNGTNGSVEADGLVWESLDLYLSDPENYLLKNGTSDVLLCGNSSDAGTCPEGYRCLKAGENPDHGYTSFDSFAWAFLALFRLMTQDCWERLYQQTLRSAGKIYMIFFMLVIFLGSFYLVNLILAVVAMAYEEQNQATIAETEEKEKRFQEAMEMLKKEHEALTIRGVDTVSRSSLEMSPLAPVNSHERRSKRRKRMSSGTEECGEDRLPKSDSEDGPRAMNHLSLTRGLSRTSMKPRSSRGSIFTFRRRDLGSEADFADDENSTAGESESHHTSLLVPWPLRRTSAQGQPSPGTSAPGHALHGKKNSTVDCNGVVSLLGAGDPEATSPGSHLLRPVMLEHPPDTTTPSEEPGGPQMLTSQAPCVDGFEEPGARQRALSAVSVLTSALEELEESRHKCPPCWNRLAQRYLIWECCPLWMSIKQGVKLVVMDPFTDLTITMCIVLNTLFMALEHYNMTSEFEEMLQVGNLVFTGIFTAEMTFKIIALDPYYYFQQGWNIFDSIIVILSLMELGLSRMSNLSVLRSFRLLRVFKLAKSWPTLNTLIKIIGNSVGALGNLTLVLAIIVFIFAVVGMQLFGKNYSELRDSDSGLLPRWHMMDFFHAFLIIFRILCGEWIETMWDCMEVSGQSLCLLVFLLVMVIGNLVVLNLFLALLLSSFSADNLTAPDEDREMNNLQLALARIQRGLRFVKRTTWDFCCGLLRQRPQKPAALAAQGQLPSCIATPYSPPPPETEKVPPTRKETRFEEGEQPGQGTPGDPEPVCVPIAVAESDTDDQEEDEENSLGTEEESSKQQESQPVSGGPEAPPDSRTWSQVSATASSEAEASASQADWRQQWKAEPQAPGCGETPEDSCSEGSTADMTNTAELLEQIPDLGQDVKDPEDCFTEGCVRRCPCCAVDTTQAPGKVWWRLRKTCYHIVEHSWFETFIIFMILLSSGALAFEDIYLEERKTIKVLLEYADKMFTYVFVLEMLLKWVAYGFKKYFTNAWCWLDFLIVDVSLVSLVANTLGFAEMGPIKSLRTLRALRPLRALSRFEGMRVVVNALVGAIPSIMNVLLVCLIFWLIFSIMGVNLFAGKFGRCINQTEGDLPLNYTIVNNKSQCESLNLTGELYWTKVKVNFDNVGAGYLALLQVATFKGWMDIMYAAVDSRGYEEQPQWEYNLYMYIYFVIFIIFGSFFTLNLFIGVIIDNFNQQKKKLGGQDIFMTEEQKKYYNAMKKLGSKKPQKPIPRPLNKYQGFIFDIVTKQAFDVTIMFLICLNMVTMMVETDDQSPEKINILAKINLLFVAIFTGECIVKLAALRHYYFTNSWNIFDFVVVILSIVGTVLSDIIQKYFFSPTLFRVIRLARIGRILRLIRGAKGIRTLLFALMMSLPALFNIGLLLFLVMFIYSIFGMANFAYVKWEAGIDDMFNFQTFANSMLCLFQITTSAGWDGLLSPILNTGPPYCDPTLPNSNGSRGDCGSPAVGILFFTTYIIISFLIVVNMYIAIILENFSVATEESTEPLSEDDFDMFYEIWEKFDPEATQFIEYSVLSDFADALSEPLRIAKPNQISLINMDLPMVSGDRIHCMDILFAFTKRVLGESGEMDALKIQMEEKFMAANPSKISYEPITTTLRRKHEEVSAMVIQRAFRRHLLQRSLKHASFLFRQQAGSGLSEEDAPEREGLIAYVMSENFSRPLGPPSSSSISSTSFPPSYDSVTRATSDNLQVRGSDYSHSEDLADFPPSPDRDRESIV

| SMILES | IC50 |
| --- | --- |
| CC[C@H](C)[C@@H]1NC(=O)[C@@H]2CSSC[C@@H]3NC(=O)[C@H](CCCNC(=N)N)NC(=O)[C@H](CC(C)C)NC(=O)[C@H](CC(N)=O)NC(=O)[C@@H]4CCCN4C(=O)[C@H](CCCNC(=N)N)NC(=O)[C@H](CSSC[C@H](NC(=O)[C@@H](N)CC(=O)O)C(=O)N[C@@H](CC(C)C)C(=O)NCC(=O)N[C@@H](Cc4ccccc4)C(=O)N[C@@H](CCSC)C(=O)N[C@@H](CCCNC(=N)N)C(=O)N[C@@H](CCCCN)C(=O)N2)NC(=O)[C@H](CSSC[C@@H](C(=O)N[C@@H](CCCCN)C(=O)N[C@@H](Cc2ccc(O)cc2)C(=O)N[C@H](C(=O)N[C@@H](Cc2ccccc2)C(N)=O)C(C)C)NC(=O)[C@H](Cc2c[nH]c4ccccc24)NC(=O)[C@H](CCCCN)NC(=O)[C@H](Cc2cnc[nH]2)NC(=O)[C@H]([C@@H](C)O)NC(=O)[C@H](CCCNC(=N)N)NC(=O)[C@H](CO)NC3=O)NC(=O)[C@H](CCCCN)NC(=O)[C@H](CC(=O)O)NC(=O)[C@H](CC(N)=O)NC(=O)[C@H](CC(=O)O)NC(=O)[C@@H]2CCCN2C1=O (H-DCLGFMRKCIPDNDKCCRPNLRCSRTHKWCKYVF-NH2; disulfide 2-17, 9-23, 16-30) | > 5 µM |
| CC[C@H](C)[C@@H]1NC(=O)[C@@H]2CSSC[C@@H]3NC(=O)[C@H](C(C)C)NC(=O)[C@H](CC(C)C)NC(=O)[C@H](CC(N)=O)NC(=O)[C@@H]4CCCN4C(=O)[C@H](CCCNC(=N)N)NC(=O)[C@H](CSSC[C@H](NC(=O)[C@@H](N)CC(=O)O)C(=O)N[C@@H](CC(C)C)C(=O)NCC(=O)N[C@@H](Cc4ccccc4)C(=O)N[C@@H](CCSC)C(=O)N[C@@H](CCCNC(=N)N)C(=O)N[C@@H](CCCCN)C(=O)N2)NC(=O)[C@H](CSSC[C@@H](C(=O)N[C@@H](CCCCN)C(=O)N[C@@H](Cc2ccc(O)cc2)C(=O)N[C@H](C(N)=O)C(C)C)NC(=O)[C@H](Cc2c[nH]c4ccccc24)NC(=O)[C@H](CCCCN)NC(=O)[C@H](Cc2cnc[nH]2)NC(=O)[C@H]([C@@H](C)O)NC(=O)[C@H](CCCNC(=N)N)NC(=O)[C@H](CO)NC3=O)NC(=O)[C@H](CCCCN)NC(=O)[C@H](CC(=O)O)NC(=O)[C@H](CC(N)=O)NC(=O)[C@H](CC(=O)O)NC(=O)[C@@H]2CCCN2C1=O (H-DCLGFMRKCIPDNDKCCRPNLVCSRTHKWCKYV-NH2; disulfide 2-17, 9-23, 16-30) | > 5 µM |
| CC[C@H](C)[C@@H]1NC(=O)[C@@H]2CSSC[C@@H]3NC(=O)[C@H](C(C)C)NC(=O)[C@H](CC(C)C)NC(=O)[C@H](CC(N)=O)NC(=O)[C@@H]4CCCN4C(=O)[C@H](CCCNC(=N)N)NC(=O)[C@H](CSSC[C@H](NC(=O)[C@@H](N)CC(=O)O)C(=O)N[C@@H](CC(C)C)C(=O)NCC(=O)N[C@@H](Cc4cccc5ccccc45)C(=O)N[C@@H](CCSC)C(=O)N[C@@H](CCCNC(=N)N)C(=O)N[C@@H](CCCCN)C(=O)N2)NC(=O)[C@H](CSSC[C@@H](C(=O)N[C@@H](CCCCN)C(=O)N[C@@H](Cc2ccc(O)cc2)C(=O)N[C@H](C(=O)N[C@@H](Cc2ccccc2)C(N)=O)C(C)C)NC(=O)[C@H](Cc2c[nH]c4ccccc24)NC(=O)[C@H](CCCCN)NC(=O)[C@H](Cc2c[nH]cn2)NC(=O)[C@H]([C@@H](C)O)NC(=O)[C@H](CCCNC(=N)N)NC(=O)[C@H](CO)NC3=O)NC(=O)[C@H](CCCCN)NC(=O)[C@H](CC(=O)O)NC(=O)[C@H](CC(N)=O)NC(=O)[C@H](CC(=O)O)NC(=O)[C@@H]2CCCN2C1=O | > 5 µM |
| CSCC[C@@H]1NC(=O)[C@H](Cc2ccccc2)NC(=O)CNC(=O)[C@H](CC(C)C)NC(=O)[C@@H](NC(=O)[C@@H](N)CC(=O)O)CSSC[C@@H]2NC(=O)[C@@H]3CSSC[C@@H](C(=O)N[C@@H](CCCCN)C(=O)N[C@@H](Cc4ccc(O)cc4)C(=O)N[C@H](C(=O)N[C@@H](Cc4ccccc4)C(N)=O)C(C)C)NC(=O)[C@H](Cc4c[nH]c5ccccc45)NC(=O)[C@H](CCCCN)NC(=O)[C@H](Cc4cnc[nH]4)NC(=O)[C@H]([C@@H](C)O)NC(=O)[C@H](CCCNC(=N)N)NC(=O)[C@H](CO)NC(=O)[C@H](CSSC[C@H](NC(=O)[C@H](CCCCN)NC(=O)[C@H](CCCNC(=N)N)NC1=O)C(=O)N[C@@H](Cc1ccc(C(=O)O)cc1)C(=O)N1CCC[C@H]1C(=O)N[C@@H](CC(=O)O)C(=O)N[C@@H](CC(N)=O)C(=O)N[C@@H](CC(=O)O)C(=O)N[C@@H](CCCCN)C(=O)N3)NC(=O)[C@H](C(C)C)NC(=O)[C@H](CC(C)C)NC(=O)[C@H](CC(N)=O)NC(=O)[C@@H]1CCCN1C(=O)[C@H](CCCNC(=N)N)NC2=O | > 4.8 µM |
| CC[C@H](C)[C@@H]1NC(=O)[C@@H]2CSSC[C@@H]3NC(=O)[C@H](C(C)C)NC(=O)[C@H](CC(C)C)NC(=O)[C@H](CC(N)=O)NC(=O)[C@@H]4CCCN4C(=O)[C@H](CCCNC(=N)N)NC(=O)[C@H](CSSC[C@H](NC(=O)[C@H](CC(=O)O)NC(=O)[C@@H](N)CCCNC(=N)N)C(=O)N[C@@H](CC(C)C)C(=O)NCC(=O)N[C@@H](Cc4ccccc4)C(=O)N[C@@H](CCSC)C(=O)N[C@@H](CCCNC(=N)N)C(=O)N[C@@H](CCCCN)C(=O)N2)NC(=O)[C@H](CSSC[C@@H](C(=O)N[C@@H](CCCCN)C(=O)N[C@@H](Cc2ccc(O)cc2)C(=O)N[C@H](C(=O)N[C@@H](Cc2ccccc2)C(N)=O)C(C)C)NC(=O)[C@H](Cc2c[nH]c4ccccc24)NC(=O)[C@H](CCCCN)NC(=O)[C@H](Cc2cnc[nH]2)NC(=O)[C@H]([C@@H](C)O)NC(=O)[C@H](CCCNC(=N)N)NC(=O)[C@H](CO)NC3=O)NC(=O)[C@H](CCCCN)NC(=O)[C@H](CC(=O)O)NC(=O)[C@H](CC(N)=O)NC(=O)[C@H](CC(=O)O)NC(=O)[C@@H]2CCCN2C1=O | > 5 µM |
| CC[C@H](C)[C@@H]1NC(=O)[C@@H]2CSSC[C@@H]3NC(=O)[C@H](CCC(=O)O)NC(=O)[C@H](CC(C)C)NC(=O)[C@H](CC(N)=O)NC(=O)[C@@H]4CCCN4C(=O)[C@H](CCCNC(=N)N)NC(=O)[C@H](CSSC[C@H](NC(=O)[C@@H](N)CC(=O)O)C(=O)N[C@@H](CC(C)C)C(=O)NCC(=O)N[C@@H](Cc4ccccc4)C(=O)N[C@@H](CCSC)C(=O)N[C@@H](CCCNC(=N)N)C(=O)N[C@@H](CCCCN)C(=O)N2)NC(=O)[C@H](CSSC[C@@H](C(=O)N[C@@H](CCCCN)C(=O)N[C@@H](Cc2ccc(O)cc2)C(=O)N[C@H](C(=O)N[C@@H](Cc2ccccc2)C(N)=O)C(C)C)NC(=O)[C@H](Cc2c[nH]c4ccccc24)NC(=O)[C@H](CCCCN)NC(=O)[C@H](Cc2cnc[nH]2)NC(=O)[C@H]([C@@H](C)O)NC(=O)[C@H](CCCNC(=N)N)NC(=O)[C@H](CO)NC3=O)NC(=O)[C@H](CCCCN)NC(=O)[C@H](CC(=O)O)NC(=O)[C@H](CC(N)=O)NC(=O)[C@H](CC(=O)O)NC(=O)[C@@H]2CCCN2C1=O (H-DCLGFMRKCIPDNDKCCRPNLECSRTHKWCKYVF-NH2; disulfide 2-17, 9-23, 16-30) | > 5 µM |
| CC[C@H](C)[C@@H]1NC(=O)[C@@H]2CSSC[C@@H]3NC(=O)[C@H](C(C)C)NC(=O)[C@H](CC(C)C)NC(=O)[C@H](CC(N)=O)NC(=O)[C@@H]4CCCN4C(=O)[C@H](CCCNC(=N)N)NC(=O)[C@H](CSSC[C@H](NC(=O)[C@@H](N)CC(=O)O)C(=O)N[C@@H](CC(C)C)C(=O)NCC(=O)N[C@@H](Cc4ccccc4)C(=O)N[C@@H](CCC(=O)O)C(=O)N[C@@H](CCCNC(=N)N)C(=O)N[C@@H](CCCCN)C(=O)N2)NC(=O)[C@H](CSSC[C@@H](C(=O)N[C@@H](CCCCN)C(=O)N[C@@H](Cc2ccc(O)cc2)C(=O)N[C@H](C(=O)N[C@@H](Cc2ccccc2)C(N)=O)C(C)C)NC(=O)[C@H](Cc2c[nH]c4ccccc24)NC(=O)[C@H](CCCCN)NC(=O)[C@H](Cc2cnc[nH]2)NC(=O)[C@H]([C@@H](C)O)NC(=O)[C@H](CCCNC(=N)N)NC(=O)[C@H](CO)NC3=O)NC(=O)[C@H](CCCCN)NC(=O)[C@H](CC(=O)O)NC(=O)[C@H](CC(N)=O)NC(=O)[C@H](CC(=O)O)NC(=O)[C@@H]2CCCN2C1=O (H-DCLGFERKCIPDNDKCCRPNLVCSRTHKWCKYVF-NH2; disulfide 2-17, 9-23, 16-30) | > 5 µM |
| CSCC[C@@H]1NC(=O)[C@H](Cc2ccccc2)NC(=O)CNC(=O)[C@H](CC(C)C)NC(=O)[C@@H](NC(=O)[C@@H](N)CC(=O)O)CSSC[C@@H]2NC(=O)[C@@H]3CSSC[C@@H](C(=O)N[C@@H](CCCCN)C(=O)N[C@@H](Cc4ccc(O)cc4)C(=O)N[C@H](C(=O)N[C@@H](Cc4ccccc4)C(N)=O)C(C)C)NC(=O)[C@H](Cc4c[nH]c5ccccc45)NC(=O)[C@H](CCCCN)NC(=O)[C@H](Cc4cnc[nH]4)NC(=O)[C@H]([C@@H](C)O)NC(=O)[C@H](CCCNC(=N)N)NC(=O)[C@H](CO)NC(=O)[C@H](CSSC[C@H](NC(=O)[C@H](CCCCN)NC(=O)[C@H](CCCNC(=N)N)NC1=O)C(=O)N[C@@H](Cc1ccccn1)C(=O)N1CCC[C@H]1C(=O)N[C@@H](CC(=O)O)C(=O)N[C@@H](CC(N)=O)C(=O)N[C@@H](CC(=O)O)C(=O)N[C@@H](CCCCN)C(=O)N3)NC(=O)[C@H](C(C)C)NC(=O)[C@H](CC(C)C)NC(=O)[C@H](CC(N)=O)NC(=O)[C@@H]1CCCN1C(=O)[C@H](CCCNC(=N)N)NC2=O | > 5 µM |
| CC[C@H](C)[C@@H]1NC(=O)[C@@H]2CSSC[C@@H]3NC(=O)[C@H](C(C)C)NC(=O)[C@H](CC(C)C)NC(=O)[C@H](CC(N)=O)NC(=O)[C@H](CCCNC(=N)N)NC(=O)[C@H](CCCNC(=N)N)NC(=O)[C@H](CSSC[C@H](NC(=O)[C@@H](N)CC(=O)O)C(=O)N[C@@H](CC(C)C)C(=O)NCC(=O)N[C@@H](Cc4ccccc4)C(=O)N[C@@H](CCSC)C(=O)N[C@@H](CCCNC(=N)N)C(=O)N[C@@H](CCCCN)C(=O)N2)NC(=O)[C@H](CSSC[C@@H](C(=O)N[C@@H](CCCCN)C(=O)N[C@@H](Cc2ccc(O)cc2)C(=O)N[C@H](C(=O)N[C@@H](Cc2ccccc2)C(N)=O)C(C)C)NC(=O)[C@H](Cc2c[nH]c4ccccc24)NC(=O)[C@H](CCCCN)NC(=O)[C@H](Cc2cnc[nH]2)NC(=O)[C@H]([C@@H](C)O)NC(=O)[C@H](CCCNC(=N)N)NC(=O)[C@H](CO)NC3=O)NC(=O)[C@H](CCCCN)NC(=O)[C@H](CC(=O)O)NC(=O)[C@H](CC(N)=O)NC(=O)[C@H](CC(=O)O)NC(=O)[C@@H]2CCCN2C1=O (H-DCLGFMRKCIPDNDKCCRRNLVCSRTHKWCKYVF-NH2; disulfide 2-17, 9-23, 16-30) | > 5 µM |

Source: ChEMBL document CHEMBL3797186, “Single Residue Substitutions That Confer Voltage-Gated Sodium Ion Channel Subtype Selectivity in the NaV1.7 Inhibitory Peptide GpTx-1” (J Med Chem, 2016)
